Assay results reported in ChEMBL document CHEMBL1149817, “Epimers of bicyclo[2.2.2]octan-2-ol derivatives with antiprotozoal activity” (Eur J Med Chem, 2008).
pIC50: −log10 of the molar value.

Legend:
[1] = tested on: Plasmodium falciparum; test: Antiprotozoal activity against chloroquine and pyrimethamine-resistant Plasmodium falciparum K1; assay type: functional, organism-based
In short: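 Read-out was IC50 against the K1 strain of P. falciparum, which is resistant to chloroquine and pyrimethamine. The table footnote gives values from two independent experiments.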

[2] = tested on: Trypanosoma brucei rhodesiense; test: Antiprotozoal activity against Trypanosoma brucei rhodesiense STIB900; assay type: functional, organism-based
[3] = tested on: L6; test: Cytotoxicity against rat L6 cells; assay type: cell-based

SMILES | pIC50 [1] | pIC50 ([2]; Trypanosoma brucei) | pIC50 ([3]; Rattus norvegicus, L6) | pIC50 ([1]; Plasmodium falciparum, K1) | pIC50 [2] | pIC50 ([3]; l6)
CN(C)C12CC(OC(=O)c3ccccc3)C(C(c3ccccc3)C1)C(c1ccccc1)C2 (racemic) | 5.93 | 5.95 | 5.22 |  |  | 
O=C(OC1CC2(N3CCCCC3)CC(c3ccccc3)C1C(c1ccccc1)C2)c1ccncc1 (racemic; 11c) |  |  |  | 6.21 | 5.47 | 4.67
O=C(OC1CC2(N3CCCCC3)CC(c3ccccc3)C1C(c1ccccc1)C2)c1cccnc1 (stereo in doubt; 6c) |  | 4.15 |  | 6.32 |  | 6.06
O=C(OC1CC2(N3CCCCC3)CC(c3ccccc3)C1C(c1ccccc1)C2)c1ccccc1 (stereo in doubt; 4c) | 6.18 |  |  |  | 4.82 | 4.01
O=C(OC1CC2(N3CCCCC3)CC(c3ccccc3)C1C(c1ccccc1)C2)c1ccc(Cl)cc1 (racemic) |  |  |  | 5.95 | 5.75 | 4.64
OC1CC2(N3CCCCC3)CC(c3ccccc3)C1C(c1ccccc1)C2 (racemic) | 5.56 |  | 4.46 |  | 4.88 | 
CN(C)C12CC(OC(=O)c3ccncc3)C(C(c3ccccc3)C1)C(c1ccccc1)C2 (racemic; 11a) | 6.31 | 5.77 |  |  |  | 4.90
O=C(OC1CC2(N3CCCCC3)CC(c3ccccc3)C1C(c1ccccc1)C2)c1ccc(Cl)cc1 (stereo in doubt; 5c) | 6.10 |  |  |  | 4.43 | 3.98
O=C(OC1CC2(N3CCCC3)CC(c3ccccc3)C1C(c1ccccc1)C2)c1cccnc1 (stereo in doubt; 6b) | 6.70 |  |  |  | 6.21 | 4.61
O=C(OC1CC2(N3CCCC3)CC(c3ccccc3)C1C(c1ccccc1)C2)c1ccccc1 (racemic) | 6.10 |  | 5.08 |  | 6.02 | 
O=C(OC1CC2(N3CCCC3)CC(c3ccccc3)C1C(c1ccccc1)C2)c1ccncc1 (racemic; 11b) | 5.35 |  | 4.57 |  | 5.84 | 
O=C(OC1CC2(N3CCCCC3)CC(c3ccccc3)C1C(c1ccccc1)C2)c1ccccc1 (racemic) |  |  |  | 6.11 | 5.51 | 4.76
O=C(OC1CC2(N3CCCC3)CC(c3ccccc3)C1C(c1ccccc1)C2)c1cccnc1 (racemic) | 5.63 | 5.97 | 4.73 |  |  | 
CN(C)C12CC(OC(=O)c3ccc(Cl)cc3)C(C(c3ccccc3)C1)C(c1ccccc1)C2 (stereo in doubt; 5a) | 6.26 |  |  |  | 5.97 | 5.02
CN(C)C12CC(O)C(C(c3ccccc3)C1)C(c1ccccc1)C2 (racemic) | 4.88 |  |  |  | 5.44 | 3.80
O=C(OC1CC2(N3CCCC3)CC(c3ccccc3)C1C(c1ccccc1)C2)c1ccc(Cl)cc1 (stereo in doubt; 5b) | 6.33 |  |  |  | 5.20 | 4.13
CN(C)C12CC(OC(=O)c3cccnc3)C(C(c3ccccc3)C1)C(c1ccccc1)C2 (racemic) | 6.30 |  |  |  | 5.82 | 4.91
O=C(OC1CC2(N3CCCCC3)CC(c3ccccc3)C1C(c1ccccc1)C2)c1cccnc1 (racemic) |  |  |  |  |  | 4.67
CN(C)C12CC(OC(=O)c3ccccc3)C(C(c3ccccc3)C1)C(c1ccccc1)C2 (stereo in doubt; 4a) | 5.61 |  |  |  | 5.82 | 5.01
O=C(OC1CC2(N3CCCC3)CC(c3ccccc3)C1C(c1ccccc1)C2)c1ccccc1 (stereo in doubt; 4b) | 5.35 |  |  |  | 5.31 | 5.29
O=C(OC1CC2(N3CCCC3)CC(c3ccccc3)C1C(c1ccccc1)C2)c1ccc(Cl)cc1 (racemic) |  |  |  | 6.12 | 6.07 | 5.14
CN(C)C12CC(OC(=O)c3ccc(Cl)cc3)C(C(c3ccccc3)C1)C(c1ccccc1)C2 (racemic) | 5.95 | 5.69 |  |  |  | 5.36
O=C(OC1CC2(N3CCCCC3)CC(c3ccccc3)C1C(c1ccccc1)C2)c1ccncc1 (racemic; 7c) | 6.19 |  |  |  | 4.77 | 3.95
O=C(OC1CC2(N3CCCC3)CC(c3ccccc3)C1C(c1ccccc1)C2)c1ccncc1 (racemic; 7b) | 6.07 |  |  |  | 5.46 | 4.56
OC1CC2(N3CCCC3)CC(c3ccccc3)C1C(c1ccccc1)C2 (racemic) |  | 5.60 | 4.45 | 5.91 |  | 
CN(C)C12CC(OC(=O)c3cccnc3)C(C(c3ccccc3)C1)C(c1ccccc1)C2 (stereo in doubt; 6a) | 5.83 |  |  |  | 4.80 | 3.77
CN(C)C12CC(OC(=O)c3ccncc3)C(C(c3ccccc3)C1)C(c1ccccc1)C2 (racemic; 7a) | 5.94 |  |  |  | 5.50 | 4.58
